Experimental data collected from several papers.
Lines come from different studies, so protocols differ.
Aldo-keto reductase family 1 member B1: Aldo-keto reductase family 1 member B1 (Bos taurus, UniProt P16116)
HTR2C: 5-hydroxytryptamine receptor 2C (HTR2C, Homo sapiens, UniProt P28335)
MMP3: Stromelysin-1 (MMP3, Homo sapiens, UniProt P08254)
FAAH: Fatty-acid amide hydrolase 1 (FAAH, Homo sapiens, UniProt O00519)
DHFR: Dihydrofolate reductase (DHFR, Homo sapiens, UniProt P00374)
FLT3: Receptor-type tyrosine-protein kinase FLT3 (FLT3, Homo sapiens, UniProt P36888)
CSNK1D: Casein kinase I isoform delta (CSNK1D, Homo sapiens, UniProt P48730)
CAMK2A: Calcium/calmodulin-dependent protein kinase type II subunit alpha (CAMK2A, Homo sapiens, UniProt Q9UQM7)
TYRO3: Tyrosine-protein kinase receptor TYRO3 (TYRO3, Homo sapiens, UniProt Q06418)

CC(=N/N=c1\scc(-c2ccc(Cl)cc2)n1Cc1ccccc1)C12CC3CC(CC(C3)C1)C2  IC50 (Aldo-keto reductase family 1 member B1; enzyme activity, inhibitor, absorbance): 2.18 µM
CN(CCCCNC(=O)c1cc2ccccc2[nH]1)[C@@H]1Cc2cccc3[nH]c(=O)n(c23)C1  IC50 (HTR2C; ligand displacement, radioligand): 3.08 µM
CC(C)C[C@H](CC(=O)NO)C(=O)N[C@@H](Cc1ccccc1)C(=O)NCCN1CCOCC1  IC50 (MMP3; enzyme activity, inhibitor, fluorescence): 0.225 µM
O=C(Oc1nsnc1N1CCC(Cc2ccccc2)CC1)N1CCCCC1  IC50 (FAAH; enzyme activity, inhibitor; cell membranes): 0.324 µM
N[C@H](Cc1c[nH]c2ccccc12)C(=O)O  IC50 (DHFR; enzyme activity, inhibitor): 2000 µM
CC(Cc1ccc(C(C)(C)C)cc1)C(NN)c1nnnn1Cc1ccc2c(c1)OCO2 (stereo not shown)  IC50 (Endothiapepsin (EAPA, Cryphonectria parasitica, UniProt P11838); enzyme activity, inhibitor, fluorescence): 18 µM
CCN(CC)CCCC[C@H](NC(=O)[C@H](CC(C)C)NC(=O)[C@H](C)NC(=O)[C@H](Cc1ccccc1)NC(=O)c1ccc(C(C)(C)C)cc1)C(=O)N[C@@H](CO)C(=O)OC  IC50 (Chromodomain Y-like protein 2 (CDYL2, Homo sapiens, UniProt Q8N8U2); ligand displacement, TR-FRET): 0.085 µM
C/C(=N/N=c1/scc(-c2ccc(Br)cc2)n1Cc1ccccc1)c1ccc2c(c1)OCCO2  IC50 (Aldo-keto reductase family 1 member B1; enzyme activity, inhibitor, absorbance): 1.39 µM
CC(C)Nc1ccnc(Nc2cccc(-c3nccs3)c2)n1  IC50 (FLT3; enzyme activity, inhibitor): 0.475 µM
CCCC[C@@H](C(=O)N[C@@H](CC(=O)O)C(=O)N(C)[C@@H](Cc1ccccc1)C(N)=O)N(C)C(=O)[C@H](Cc1c[nH]c2ccccc12)NC(=O)CNC(=O)[C@H](Cc1ccc(O)cc1)NC(=O)[C@H](C)NC(=O)[C@@H](CCC(=O)O)NC(=O)CN1CCN(CC(=O)O)CCN(CC(=O)O)CCN(CC(=O)O)CC1  IC50 (Gastrin/cholecystokinin type B receptor (CCKBR, Homo sapiens, UniProt P32239); ligand displacement, radioligand): 0.00498 µM
C/C(=N/N=c1/scc(-c2ccc(Cl)cc2)n1-c1ccccc1)c1ccc2c(c1)OCCO2  IC50 (Aldo-keto reductase family 1 member B1; enzyme activity, inhibitor, absorbance): 14.5 µM
CC/C=C\C/C=C\C/C=C\C/C=C\C/C=C\CCCC(=O)O  IC50 (DNA topoisomerase 2-alpha (TOP2A, Homo sapiens, UniProt P11388); enzyme activity, inhibitor): 10 µM
CC(=N/N=c1\scc(-c2ccc(Br)cc2)n1-c1ccccc1C)C12CC3CC(CC(C3)C1)C2  IC50 (Aldo-keto reductase family 1 member B1; enzyme activity, inhibitor, absorbance): 10.2 µM
Cc1ccc2nc(-c3ccc([N+](=O)[O-])cc3)n(Cc3ccc(Cl)cc3)c2c1  IC50 (DHFR; enzyme activity, inhibitor): 8.01 µM
CC(C)Nc1ccnc(Nc2ccccc2-c2ccccc2)n1  IC50 (FLT3; enzyme activity, inhibitor): > 24 µM
CC[C@H](C)[C@H](NC(C)=O)C(=O)N[C@@H](CCC(=O)O)C(=O)N[C@H](C(=O)N[C@H](C=O)CC(=O)O)[C@@H](C)O  IC50 (Caspase-4 (CASP4, Homo sapiens, UniProt P49662); enzyme activity, inhibitor): 0.784 µM
Cc1cnc(-c2ccc(-c3ccc(NC(=O)Nc4c(F)cc(F)cc4F)cc3F)c3c2C(=O)NC3)[nH]1  IC50 (Aurora kinase C (AURKC, Homo sapiens, UniProt Q9UQB9); enzyme activity, inhibitor): 0.003 µM
Cc1ccc2nc(-c3ccc(Cl)cc3)n(Cc3ccccc3)c2c1  IC50 (DHFR; enzyme activity, inhibitor): 2.35 µM
c1cncc(-c2cccc(Nc3nccc(NC4CCCCC4)n3)c2)c1  IC50 (FLT3; enzyme activity, inhibitor): 0.032 µM
O=C(Nc1ccc(Cl)cc1)N1CCC(n2c(=O)[nH]c3c(Br)cccc32)CC1  IC50 (Formamidopyrimidine-DNA glycosylase (Escherichia coli, UniProt P05523); enzyme activity, inhibitor): > 100 µM
CC1=C(/C=C/C(C)=C/C=C/C(C)=C/C(=O)O)C(C)(C)CCC1  IC50 (Prothrombin (F2, Bos taurus, UniProt P00735); enzyme activity, inhibitor, fluorescence): 223 µM
COC(=O)c1cccc(Nc2nccc(NC3CCCCC3)n2)c1  IC50 (FLT3; enzyme activity, inhibitor): 0.978 µM
O=C1NCCc2[nH]c(-c3cccnc3)cc21  IC50 (CSNK1D; enzyme activity, inhibitor): > 100 µM
CC(C)(C)n1nc(-c2ccc3nc(OC4CC4)ccc3c2)c(C(N)=O)c1N  IC50 (CAMK2A; cell-free assay, inhibitor): > 10 µM
c1cc(Nc2nccc(NC3CCCCC3)n2)cc(-n2ccnc2)c1  IC50 (FLT3; enzyme activity, inhibitor): 0.016 µM
CN1CCN(c2ccc(Nc3ncc4cc(C#N)c(=O)n(C5CCCC5)c4n3)cc2)CC1  IC50 (CSNK1D; enzyme activity, inhibitor): 1.77 µM
CONc1ccnc(Nc2cccc(-c3cccnc3)c2)n1  IC50 (FLT3; enzyme activity, inhibitor): > 34 µM
CC1Cc2ccccc2N1C(=O)NCCCCN(C)[C@@H]1Cc2cccc3[nH]c(=O)n(c23)C1 (mixture of isomers)  IC50 (HTR2C; ligand displacement, radioligand): > 10 µM
COc1ccc2c(Oc3ccc4c(C(=O)Nc5ccccc5N)cccc4c3)ccnc2c1  IC50 (Aurora kinase A (AURKA, Homo sapiens, UniProt O14965); enzyme activity, inhibitor): > 0.5 µM
CCCOc1ccc(Nc2cc(C)nc3ccc(Cl)cc23)cc1  IC50 (Cell division protein FtsZ (Mycobacterium tuberculosis, UniProt P9WN95); tubulin polymerisation, inhibitor): 22.7 µM
c1cc(Nc2nccc(NC3CCCCC3)n2)cc(-c2cnccn2)c1  IC50 (FLT3; enzyme activity, inhibitor): 0.02 µM
CN(C)CC#Cc1ccc2[nH]c3c(c2c1)-c1nc(N)ncc1CCC3  IC50 (Serine/threonine-protein kinase ULK3 (ULK3, Homo sapiens, UniProt Q6PHR2); enzyme activity, inhibitor, radiometric): > 10 µM
O=C(Oc1nsnc1N1CCCCC1)N1CCCC1  IC50 (FAAH; enzyme activity, inhibitor; cell membranes): 0.813 µM
O=[N+]([O-])c1ccc(-c2cs/c(=N/N=C\c3c[nH]c4ccccc34)n2Cc2ccccc2)cc1  IC50 (Aldo-keto reductase family 1 member B1; enzyme activity, inhibitor, absorbance): 1.52 µM
COc1cc(OC)c(C(=O)CCCCN2CCC3(CC2)NC(=O)NC3=O)cc1NS(=O)(=O)c1ccc(C(F)(F)F)cc1  IC50 (HTR2C; ligand displacement, radioligand): 0.003 µM
O=C(Nc1ccccc1C=NNS(=O)(=O)c1ccc2ccccc2c1)c1ccc([N+](=O)[O-])cc1  IC50 (UDP-N-acetylmuramate--L-alanine ligase (murC, Escherichia coli K-12, UniProt P17952); enzyme activity, inhibitor, absorbance): 27 µM
CC(=N/N=c1\scc(-c2ccc(Cl)cc2)n1-c1c(C)cccc1C)C12CC3CC(CC(C3)C1)C2  IC50 (Aldo-keto reductase family 1 member B1; enzyme activity, inhibitor, absorbance): 3.51 µM
Nc1nc(Nc2ccc3c(c2)CC[C@@H](N2CCCC2)CC3)nn1-c1cc2c(nn1)-c1ccccc1CCC2  IC50 (TYRO3; enzyme activity, inhibitor): 0.927 µM
c1ccc(-c2ccccc2Nc2nccc(NC3CCCCC3)n2)cc1  IC50 (FLT3; enzyme activity, inhibitor): > 13 µM
COc1ccc(S(=O)(=O)N2Cc3cc(O)c(O)cc3CC2C(=O)NO)cc1 (stereo not shown)  IC50 (MMP3; enzyme activity, inhibitor): 10 µM
CNC(=O)c1cc2c(Oc3ccc(NC(=O)C4(C(=O)Nc5ccc(F)cc5)CC4)cc3)ccnc2cc1OC  IC50 (TYRO3; enzyme activity, inhibitor, radiometric): 0.013 µM
O=C(Oc1nsnc1N1CCCCC1)N1CCc2ccccc2C1  IC50 (FAAH; enzyme activity, inhibitor; cell membranes): 0.562 µM
CC(C)(C)n1nc(-c2cnc3cc(OC4CC4)ccc3c2)c(C(N)=O)c1N  IC50 (CAMK2A; cell-free assay, inhibitor): > 10 µM
Cc1ccc(C(=O)Nc2ccc(Oc3cc4cnn(C)c4cc3-c3cn[nH]c3)c(F)c2)c(=O)n1-c1ccc(F)cc1  IC50 (Tyrosine-protein kinase receptor Tie-1 (TIE1, Homo sapiens, UniProt P35590); enzyme activity in cells, inhibitor): > 1 µM
CC(=N/N=c1\scc(-c2ccc(Br)cc2)n1-c1c(C)cccc1C)C12CC3CC(CC(C3)C1)C2  IC50 (Aldo-keto reductase family 1 member B1; enzyme activity, inhibitor, absorbance): 4.21 µM
Cc1ccc2nc(-c3ccc([N+](=O)[O-])cc3)n(Cc3ccccc3)c2c1  IC50 (DHFR; enzyme activity, inhibitor): 6.78 µM
